Source: ChEMBL document CHEMBL4842317, “Discovery of novel 3-hydroxyandrosta-5,7-Diene-17-Carboxylic acid derivatives as anti-inflammatory bowel diseases (IBD) agents” (Eur J Med Chem, 2021)
The source made the active and inactive calls. No cut-off for these calls is given here.

Experiments:
RAW264.7 [1] = assay: Antiinflammatory activity against mouse RAW264.7 cells assessed as inhibition of LPS-induced NO production measured after 24 hrs by Griess assay; type: functional, cell-based; conditions: RAW264.7, 24 h
Summary of the method: (§1)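 RAW 264.7 cells (1 × 10^5 cells/mL) are cultured 24 h, stimulated with LPS (100 ng/mL final), and treated with compounds from 100 μM downward for 24 h in DMEM with 10% FBS. Medium nitrite is measured by Griess reaction (sulfanilamide, naphthylethylenediamine, phosphoric acid, 10 min, room temperature, dark). Mean + SD from three independent experiments.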

RAW264.7 [2] = assay: Cytotoxicity against mouse RAW264.7 cells assessed as reduction in cell viability at 3 to 100 uM incubated for 24 hrs in presence of LPS by MTT assay; type: cell-based; conditions: raw264.7, 24 h, dose 3-100 µM
Summary of the method: (§2)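 RAW 264.7 cells are seeded at 1.0 × 10^4 per well and incubated overnight. Compounds are added at concentrations from 100 μM downward, with or without LPS (100 ng/mL), for 24 h. MTT (0.5 mg/mL) is added for 4 h and the formazan is dissolved in DMSO for the read-out.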

RAW264.7 [3] = assay: Antiinflammatory activity against mouse RAW264.7 cells assessed as inhibition of LPS-induced NO production at 20 uM after 24 hrs by Griess assay; type: functional; summary of the method: as §1
RAW264.7 [4] = assay: Cytotoxicity against mouse RAW264.7 cells assessed as reduction in cell viability at 3 to 100 uM incubated for 24 hrs by MTT assay; type: cell-based; conditions: raw264.7, 24 h, dose 3-100 µM; summary of the method: as §2
RAW264.7 [5] = assay: Antiinflammatory activity against mouse RAW264.7 cells assessed as inhibition of LPS-induced iNOS mRNA expression at 20 uM incubated for 8 hrs in presence of LPS by qRT-PCR analysis; type: functional, cell-based
Summary of the method: (§3)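 RAW 264.7 cells are grown 12 h in six-well plates, then exposed to LPS (100 ng/ml) plus compound for 8 h. Reverse transcription is followed by SYBR Green qPCR with GAPDH as internal control. Relative expression is calculated by 2^-ΔΔCT versus the untreated control. Mean + SD from three independent experiments.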

RAW264.7 [6] = assay: Antiinflammatory activity against mouse RAW264.7 cells assessed as inhibition of LPS-induced COX2 mRNA expression at 20 uM incubated for 8 hrs in presence of LPS by qRT-PCR analysis; type: functional, cell-based; summary of the method: as §3
RAW264.7 [7] = assay: Antiinflammatory activity against mouse RAW264.7 cells assessed as decrease in LPS-induced IL-1beta mRNA expression at 20 uM in presence of LPS by qRT-PCR analysis; type: functional, cell-based; summary of the method: as §3
RAW264.7 [8] = assay: Antiinflammatory activity against mouse RAW264.7 cells assessed as decrease in LPS-induced IL-6 mRNA expression at 20 uM in presence of LPS by qRT-PCR analysis; type: functional, cell-based; summary of the method: as §3
RAW264.7 [9] = assay: Antiinflammatory activity against mouse RAW264.7 cells assessed as decrease in LPS-induced TNF-alpha mRNA expression at 20 uM in presence of LPS by qRT-PCR analysis; type: functional, cell-based; summary of the method: as §3
RAW264.7 [10] = assay: Antiinflammatory activity against mouse RAW264.7 cells assessed as inhibition of LPS-induced MCP-1 mRNA expression at 20 uM in presence of LPS by qRT-PCR analysis; type: functional, cell-based; summary of the method: as §3
RAW264.7 [11] = assay: Antiinflammatory activity against mouse RAW264.7 cells assessed as decrease in LPS-induced NF-kappB mRNA expression at 20 uM in presence of LPS by qRT-PCR analysis; type: functional, cell-based; summary of the method: as §3
Mus musculus [12] = assay: Antiinflammatory activity against DSS-induced colitis C57BL/6 mouse model assessed as reduction in scores of stool consistency and bleeding at 20 mg/kg, ip administered for 7 days by immunohistochemistry analysis; type: functional, organism-based; conditions: time 7.0 day
Mus musculus [13] = assay: Antiinflammatory activity against DSS-induced colitis C57BL/6 mouse model assessed as dispersed CD86-positive cells in colon at 20 mg/kg, ip administered for 7 days by hematoxylin and eosin staining based microscopic analysis; type: functional, organism-based; conditions: time 7.0 day
Summary of the method: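 DSS colitis (3.5% DSS, male C57BL/6 mice, n=5 per group) with 7-day intraperitoneal dosing in saline/castor oil/ethanol/DMSO vehicle. Colons are fixed in formalin, paraffin-embedded and stained with H&E (viewed at 200X). Separately, sections undergo CD86 immunohistochemistry (citrate antigen retrieval, 3% H2O2 block, 1:200 primary and HRP secondary, hematoxylin counterstain) viewed at 400X.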

IC50 (RAW264.7 [1]) | Structure (SMILES) | Activity (RAW264.7 [2]) | inhibition at 20 µM (RAW264.7 [3]) | Activity (RAW264.7 [4]) | Activity (RAW264.7 [5]) | Activity (RAW264.7 [6]) | Activity (RAW264.7 [7]) | Activity (RAW264.7 [8]) | Activity (RAW264.7 [9]) | Activity (RAW264.7 [10]) | Activity (RAW264.7 [11]) | Activity (Mus musculus [12]) | Activity (Mus musculus [13])
> 20 µM | C[C@]12CC[C@H]3[C@@H](CC=C4C[C@@H](O)CC[C@@]43C)[C@@H]1CC[C@@H]2C(=O)N1CCCCC1 | Non-Toxic | 37.4% | Non-Toxic | – | – | – | – | – | – | – | – | –
> 20 µM | C[C@]12CC[C@H]3[C@@H](CC=C4C[C@@H](O)CC[C@@]43C)[C@@H]1CC[C@@H]2C(=O)Nc1n[nH]cc1C#N | Non-Toxic | 24.9% | Non-Toxic | – | – | – | – | – | – | – | – | –
> 20 µM | C[C@]12CC[C@H]3[C@@H](CC=C4C[C@@H](O)CC[C@@]43C)[C@@H]1CC[C@@H]2C(=O)NC1CC1 | Non-Toxic | 40.5% | Non-Toxic | – | – | – | – | – | – | – | – | –
> 20 µM | C[C@]12CC[C@H]3[C@@H](CC=C4C[C@@H](O)CC[C@@]43C)[C@@H]1CC[C@@H]2C(=O)NCCc1ccccc1 | Non-Toxic | 45.4% | Non-Toxic | – | – | – | – | – | – | – | – | –
15.6 µM | CCCNC(=O)[C@H]1CC[C@H]2[C@@H]3CC=C4C[C@@H](O)CC[C@]4(C)[C@H]3CC[C@]12C | Non-Toxic | 72.8% | Non-Toxic | inactive | Active | inactive | inactive | inactive | Active | Active | – | –
11.3 µM | CC(C)CCNC(=O)[C@H]1CC[C@H]2[C@@H]3CC=C4C[C@@H](O)CC[C@]4(C)[C@H]3CC[C@]12C | Non-Toxic | 59.2% | Non-Toxic | – | – | – | – | – | – | – | – | –
> 20 µM | CCC[C@](C)(O)[C@H]1CC[C@H]2C3=CC=C4C[C@@H](O)CC[C@]4(C)[C@H]3CC[C@@]21C | Non-Toxic | 55.3% | Non-Toxic | – | – | – | – | – | – | – | – | –
> 20 µM | CC(C)(O)CNC(=O)[C@H]1CC[C@H]2[C@@H]3CC=C4C[C@@H](O)CC[C@]4(C)[C@H]3CC[C@]12C | Non-Toxic | 38.8% | Non-Toxic | – | – | – | – | – | – | – | – | –
> 20 µM | CCCCNC(=O)[C@H]1CC[C@H]2[C@@H]3CC=C4C[C@@H](O)CC[C@]4(C)[C@H]3CC[C@]12C | Non-Toxic | 44.4% | Non-Toxic | – | – | – | – | – | – | – | – | –
31.3 µM | C[C@]12CC[C@H]3[C@@H](CC=C4C[C@@H](O)CC[C@@]43C)[C@@H]1CC[C@@H]2C(=O)NCCN1CCCC1 | Non-Toxic | 50.4% | Non-Toxic | – | – | – | – | – | – | – | – | –
27 µM | CC[C@](C)(O)[C@H]1CC[C@H]2C3=CC=C4C[C@@H](O)CC[C@]4(C)[C@H]3CC[C@@]21C | Non-Toxic | 52.5% | Non-Toxic | – | – | – | – | – | – | – | – | –
> 20 µM | CCN(CC)C(=O)[C@H]1CC[C@H]2[C@@H]3CC=C4C[C@@H](O)CC[C@]4(C)[C@H]3CC[C@]12C | Non-Toxic | 25.5% | Non-Toxic | – | – | – | – | – | – | – | – | –
> 20 µM | C[C@]12CC[C@H]3[C@@H](CC=C4C[C@@H](O)CC[C@@]43C)[C@@H]1CC[C@@H]2C(=O)NCCCn1ccnc1 | Non-Toxic | 50.4% | Non-Toxic | – | – | – | – | – | – | – | – | –
> 20 µM | COC(=O)[C@H]1CC[C@H]2C3=CC=C4C[C@@H](O)CC[C@]4(C)[C@H]3CC[C@]12C | Non-Toxic | 21.8% | Non-Toxic | – | – | – | – | – | – | – | – | –
> 20 µM | CC(=O)NCCNC(=O)[C@H]1CC[C@H]2[C@@H]3CC=C4C[C@@H](O)CC[C@]4(C)[C@H]3CC[C@]12C | Non-Toxic | 16.1% | Non-Toxic | – | – | – | – | – | – | – | – | –
> 20 µM | C[C@]12CC[C@H]3[C@@H](CC=C4C[C@@H](O)CC[C@@]43C)[C@@H]1CC[C@@H]2C(=O)NC1CCCCC1 | Non-Toxic | 47.8% | Non-Toxic | – | – | – | – | – | – | – | – | –
14.8 µM | C[C@@H]1C[C@H]2[C@@H]3CCC4=CC(=O)C=C[C@]4(C)[C@@]3(F)[C@@H](O)C[C@]2(C)[C@@]1(O)C(=O)CO [DEXAMETHASONE] | – | 93.6% | – | – | – | – | – | Active | – | – | Active | Active
21.2 µM | C[C@]12CC[C@H]3[C@@H](CC=C4C[C@@H](O)CC[C@@]43C)[C@@H]1CC[C@@H]2C(=O)NCCc1cccs1 | Non-Toxic | 55.6% | Non-Toxic | – | – | – | – | – | – | – | – | –
> 20 µM | Cc1ccn(C(=O)[C@H]2CC[C@H]3[C@@H]4CC=C5C[C@@H](O)CC[C@]5(C)[C@H]4CC[C@]23C)n1 | Non-Toxic | 35.8% | Non-Toxic | – | – | – | – | – | – | – | – | –
> 20 µM | CCCC[C@](C)(O)[C@H]1CC[C@H]2C3=CC=C4C[C@@H](O)CC[C@]4(C)[C@H]3CC[C@@]21C | Non-Toxic | 28.8% | Non-Toxic | – | – | – | – | – | – | – | – | –
> 20 µM | CCCCOC(=O)[C@H]1CC[C@H]2C3=CC=C4C[C@@H](O)CC[C@]4(C)[C@H]3CC[C@]12C | Non-Toxic | 37.8% | Non-Toxic | – | – | – | – | – | – | – | – | –
> 20 µM | CC(C)NC(=O)[C@H]1CC[C@H]2[C@@H]3CC=C4C[C@@H](O)CC[C@]4(C)[C@H]3CC[C@]12C | Non-Toxic | 7.84% | Non-Toxic | – | – | – | – | – | – | – | – | –
> 20 µM | C[C@]12CC[C@H]3[C@@H](CC=C4C[C@@H](O)CC[C@@]43C)[C@@H]1CC[C@@H]2C(=O)NCCN1CCOCC1 | Non-Toxic | 36.4% | Non-Toxic | – | – | – | – | – | – | – | – | –
> 20 µM | CCOC(=O)[C@H]1CC[C@H]2C3=CC=C4C[C@@H](O)CC[C@]4(C)[C@H]3CC[C@]12C | Non-Toxic | 11.3% | Non-Toxic | – | – | – | – | – | – | – | – | –
> 20 µM | C[C@]12CC[C@H]3[C@@H](CC=C4C[C@@H](O)CC[C@@]43C)[C@@H]1CC[C@@H]2C(=O)NCCO | Non-Toxic | 41.1% | Non-Toxic | – | – | – | – | – | – | – | – | –
9.02 µM | CCCOC(=O)[C@H]1CC[C@H]2C3=CC=C4C[C@@H](O)CC[C@]4(C)[C@H]3CC[C@]12C | Non-Toxic | 89.4% | Non-Toxic | Active | Active | Active | Active | Active | Active | Active | – | –
